Experiment [1] is described as follows: inhibitors of TNFa-induced NFkB p65 translocation, primary screen, imaging, HUVEC, MLSMR starter and 10KST1 sets (AID 438;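 active = inhibition above 20% together with a positive visual image hit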;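 also: compound added about 3h40 before a 20 min TNFalpha stimulation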;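 as to inhibition: signal is the nuclear over cytoplasmic p65 intensity ratio per well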). As to conditions: HUVEC TNFa-induced p65 nuclear translocation; cell count: measured here: nuclei count (cytotoxicity indicator), at 2.08 µM; inhibition: at 2 µM, stronger effect = higher value, 0% TNFa-plus-vehicle, 100% no-TNFa wells.
Experiment [2] can be described thus: inhibitors of mutant huntingtin aggregation, primary screen, imaging, exon1htt(103Q)mCFP cells, high-content imaging (AID 483;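 active = visual image review flags a hit and inhibition of aggregation exceeds 20%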;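 also: compound exposure lasted 3 days before fixation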;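 as to nuclei count: percent of the per-plate median nuclei count of sample wells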). As to conditions: exon1htt(103Q)mCFP cell line, aggregate imaging, at 2 µM; inhibition of aggregation: stronger effect = higher value; nuclei count: measured here: cell count, toxicity.
Experiment [3] is described as follows: inhibitors of E-selectin induction by TNFa, primary screen, imaging, HUVEC, immunofluorescence, MLSMR starter and 10KST1 sets (AID 487;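 active = visually confirmed hit in the image check and inhibition above 20%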;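 as to inhibition: signal is fraction of cell area covered by stained E-selectin grains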;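 as to nuclei count: 100% = median nuclei count of all wells on the same plate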). As to conditions: HUVEC TNFalpha-induced E-selectin immunofluorescence imaging, at 2 µM; inhibition: stronger effect = higher value; nuclei count: measured here: cell number, toxicity.
Experiment [4] has as its target Voltage-gated potassium channel subunit beta-2 (Rattus norvegicus) (UniProt P62483). The experiment in a line: KvBeta enzyme negative modulators, primary screen, biochemical, NADPH fluorescence (AID 622).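 Also: slope of raw intensity against log time taken from 70 to 1610 s.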 As to conditions: recombinant KvBeta, 4-cyanobenzaldehyde reduction, at 10 µM, stronger effect = higher value.
Experiment [5] shares this target. Description: KvBeta positive modulators, primary screen, biochemical, NADPH fluorescence (AID 623;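 active = NADPH fluorescence slope more negative than the mean of all samples by about 3 SD, 99.7% confidence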;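 also: fluorescence intensity change per second fitted from 20 to 320 s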). As to conditions: Recombinant KvBeta, NADPH fluorescence decrease slope, 10 min; at 10 µM; stronger effect = lower value.
The target in experiment [6] is Muscarinic acetylcholine receptor M4 (Homo sapiens) (UniProt P08173). Description: compounds altering M4/GIRK thallium flux, either direction, primary screen, M4 allosteric agonist project, cell-based, HEK293 M4/GIRK, BTC-AM (AID 625;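 active = fluorescence slope after compound addition differing from the mean of all tested samples at 99.7% confidence, mostly higher but some lower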;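 also: thallium influx through GIRK channels coupled to M4 in HEK293 cells with BTC-AM dye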). As to conditions: at 10 µM, actives lie on both sides. Put shortly: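 Material – HEK293 cells with M4 receptor and GIRK channels · Buffer or medium – pH 7.3 thallium assay buffer · Doses – one dose, 10 µM final · Timing – cells overnight at 37 °C, BTC-AM loading 1 h, reads 2 min total · Measured by – kinetic fluorescence with BTC-AM dye · Controls – carbachol and DMSO controls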
Muscarinic acetylcholine receptor M4 (Homo sapiens), sequence (P08173 whole entry, looked up): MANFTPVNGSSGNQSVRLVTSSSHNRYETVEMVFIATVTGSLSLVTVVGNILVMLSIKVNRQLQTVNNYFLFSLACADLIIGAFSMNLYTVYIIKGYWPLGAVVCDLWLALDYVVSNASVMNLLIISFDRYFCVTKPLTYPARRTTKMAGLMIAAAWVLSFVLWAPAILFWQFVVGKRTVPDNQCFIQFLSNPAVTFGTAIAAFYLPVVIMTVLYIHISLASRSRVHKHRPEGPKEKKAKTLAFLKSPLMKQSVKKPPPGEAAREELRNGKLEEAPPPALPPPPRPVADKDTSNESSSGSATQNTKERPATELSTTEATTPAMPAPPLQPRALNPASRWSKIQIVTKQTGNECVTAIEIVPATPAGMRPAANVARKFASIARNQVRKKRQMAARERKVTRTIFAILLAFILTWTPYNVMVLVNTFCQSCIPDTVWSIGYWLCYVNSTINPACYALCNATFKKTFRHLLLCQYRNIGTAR

Experiment [7] is described as follows: inhibitors of Sendai virus-induced IRF3 signaling, primary screen, TLR/RLR signaling modifier project, cell-based, Sendai virus stimulus, luciferase, 10K MLSCN set (AID 602276;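 active = inhibition at or above 50% at 10 µM; inactive = inhibition below 50%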;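 also: firefly luciferase from ISG56 promoter only with Renilla not read in this screen; 0% = Sendai virus plus DMSO and 100% = medium plus DMSO without virus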). As to conditions: HEK293 RL24 IRF3 luciferase reporter, at 10 µM, stronger effect = higher value. (In general: Reporter assays use an easily measured gene product as a stand-in for the process of interest.)

Experiment [8] in a line: inhibitors of poly I:C-induced TLR3 signaling, primary screen, cell-based, poly I:C stimulus, luciferase, 10K MLSCN set (AID 602277;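 active = inhibition of the reporter signal at or above 50%; inactive = inhibition below 50%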). As to conditions: HEK293-TLR3 RL24 IRF3 luciferase reporter, at 10 µM, stronger effect = higher value.

Results on 14 compounds are retold here after PubChem BioAssay.

The inhibition is the change of the read-out against control, counted positive when it falls.

The source made the active and inactive calls.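 The calls were made as follows, unless noted: active = fluorescence slope higher than the sample average by over 3 SD (cut at about -0.22 in these data, passing the limit was not always enough); inactive = the rest.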

Voltage-gated potassium channel subunit beta-2 (Rattus norvegicus), sequence (P62483 whole entry, looked up): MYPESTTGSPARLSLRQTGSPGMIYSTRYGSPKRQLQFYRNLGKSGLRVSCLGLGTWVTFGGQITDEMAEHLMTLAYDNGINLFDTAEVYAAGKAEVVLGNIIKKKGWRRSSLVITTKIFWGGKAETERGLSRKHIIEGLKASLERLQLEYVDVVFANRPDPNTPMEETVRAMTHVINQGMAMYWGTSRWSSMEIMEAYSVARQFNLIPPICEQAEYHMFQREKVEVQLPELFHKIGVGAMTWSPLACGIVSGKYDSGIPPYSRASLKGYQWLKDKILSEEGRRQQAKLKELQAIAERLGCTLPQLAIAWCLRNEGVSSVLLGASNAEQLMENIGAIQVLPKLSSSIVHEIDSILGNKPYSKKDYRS

For `CCCn1nnnc1SCC(=O)c1ccc2c(c1)OCCO2`, in experiment [1], the cell count stood at 571. Also, the inhibition in experiment [1] was 2.6% (inactive); in experiment [3], 34% (inactive); in experiment [7], -31.3% (inactive); in experiment [8] it was -69.8% (inactive). Moreover, in experiment [2], the inhibition of aggregation was -22.6% (inactive). Besides, the results for the nuclei count in experiment [2] and in experiment [3] were 120% and 101%, respectively. The fluorescence slope in experiment [4] is -0.441 (inactive); in experiment [6], 0.00722 (inactive). For the same compound, the NADPH fluorescence slope in experiment [5] is 0.000111 (inactive).

Consider `COc1ccccc1-c1ccc(Nc2cccc(C(C)=O)c2)nn1`, for which, in experiment [1], the cell count was 319. The inhibition in experiment [1] is -11.3% (inactive); in experiment [3] it was 0.3% (inactive); in experiment [7], 12.1% (inactive); in experiment [8], -36.2% (inactive). In addition, in experiment [2], the inhibition of aggregation was -0.2% (inactive). Besides, the nuclei count in experiment [2] worked out at 74.7%; in experiment [3], 103%. Further, the results for the fluorescence slope in experiment [4] and in experiment [6] were -0.576 (inactive) and 0.00562 (inactive), respectively. Moreover, the NADPH fluorescence slope in experiment [5] was -6e-05 (inactive).

For `O=C(Cn1ccc2ccccc2c1=O)NCCC(=O)NC1CCN(Cc2ccccc2)CC1`, the cell count in experiment [1] worked out at 661. Further, the inhibition was -8.5% (inactive) in experiment [1], -130% (inactive) in experiment [3], -8.1% (inactive) in experiment [7] and 0.132% (inactive) in experiment [8]. Besides, the inhibition of aggregation in experiment [2] is 2.9% (inactive). The nuclei count in experiment [2] was determined as 83.9%; in experiment [3], 129%. Besides, the fluorescence slope is -0.486 (inactive) in experiment [4] and 0.00456 (inactive) in experiment [6]. For the same compound, the NADPH fluorescence slope in experiment [5] was -0.000203 (inactive).

For `CCCCc1ccc(NC(=O)N[C@H](C(=O)O)C(C)CC)cc1` (some centres undefined), the cell count in experiment [1] was determined as 610. Moreover, the inhibition in experiment [1] was -13.3% (inactive); in experiment [3] it was -22.1% (inactive); in experiment [7] it was 4.79% (inactive); in experiment [8], 14.4% (inactive). For the same compound, in experiment [2], the inhibition of aggregation is -22.8% (inactive). Moreover, the nuclei count in experiment [2] was determined as 109%; in experiment [3], 118%. In addition, the fluorescence slope was -0.446 (inactive) in experiment [4] and 0.00522 (inactive) in experiment [6]. In addition, the NADPH fluorescence slope in experiment [5] is -3.7e-05 (inactive).

In the case of `COc1cc(C2C3=C(CC(C)(C)CC3=O)Nc3c2c(=O)[nH]c(=O)n3Cc2ccccc2)ccc1O` (centres undefined), in experiment [1], the cell count is 271. The inhibition is 15% (inactive) in experiment [1], -45.4% (inactive) in experiment [3], 9.34% (inactive) in experiment [7] and 5.06% (inactive) in experiment [8]. Moreover, the inhibition of aggregation in experiment [2] was -4.8% (inactive). Moreover, the nuclei count in experiment [2] stood at 104%; in experiment [3], 114%. The figures for the fluorescence slope in experiment [4] and in experiment [6] were -0.463 (inactive) and 0.00547 (inactive), respectively. Besides, the NADPH fluorescence slope in experiment [5] is -8e-05 (inactive).

In the case of `O=c1c2c(nc3nc(CCc4ccccc4)[nH]n13)CCC2`, the cell count in experiment [1] was determined as 344. Moreover, the inhibition in experiment [1] is 6.7% (inactive); in experiment [3], -59.4% (inactive); in experiment [7] it was 16.2% (inactive); in experiment [8], 19.5% (inactive). Also, the inhibition of aggregation in experiment [2] is -5.3% (inactive). Further, the figures for the nuclei count in experiment [2] and in experiment [3] were 97.5% and 105%, respectively. In addition, the fluorescence slope in experiment [4] is -0.527 (inactive); in experiment [6], 0.00459 (inactive). For the same compound, the NADPH fluorescence slope in experiment [5] is -1.7e-05 (inactive).

As for `Cc1nc2ccc(NC(=O)N3CCOCC3)cc2s1`, the cell count in experiment [1] came to 416. For the same compound, the inhibition was 0.5% (inactive) in experiment [1], -51% (inactive) in experiment [3], 10.7% (inactive) in experiment [7] and 8.12% (inactive) in experiment [8]. Also, in experiment [2], the inhibition of aggregation is -0.3% (inactive). Moreover, the nuclei count worked out at 96.2% in experiment [2] and 109% in experiment [3]. Also, the fluorescence slope was -0.497 (inactive) in experiment [4] and 0.00618 (inactive) in experiment [6]. The NADPH fluorescence slope in experiment [5] is 8.6e-06 (inactive).

As for `Cc1cc(C)cc(N2CCCn3c2nc2c3c(=O)n(CCN3CCOCC3)c(=O)n2C)c1`, the cell count in experiment [1] came to 390. In addition, the inhibition in experiment [1] is 3.3% (inactive); in experiment [3], 27.6% (inactive); in experiment [7], 18.5% (inactive); in experiment [8], 34.4% (inactive). Further, in experiment [2], the inhibition of aggregation is 0.7% (inactive). Further, the nuclei count in experiment [2] turned out to be 108%; in experiment [3] it was 103%. In addition, the fluorescence slope in experiment [4] is -0.388 (inactive); in experiment [6], 0.00574 (inactive). Besides, the NADPH fluorescence slope in experiment [5] was 6.6e-05 (inactive).

`COCCSc1ccccc1C(=O)Nc1cc(C)on1`: the cell count in experiment [1] worked out at 587. In addition, the inhibition in experiment [1] was 3.3% (inactive); in experiment [3], 22.8% (inactive); in experiment [7] it was 14.3% (inactive); in experiment [8], 20.9% (inactive). In addition, the inhibition of aggregation in experiment [2] is -4.3% (inactive). The nuclei count in experiment [2] worked out at 92.3%; in experiment [3] it was 90.6%. The fluorescence slope in experiment [4] is -0.568 (inactive); in experiment [6], 0.00516 (inactive). The NADPH fluorescence slope in experiment [5] is -2.5e-05 (inactive).

With `c1cnn(-c2cc(N3CCOCC3)ncn2)c1`, the cell count in experiment [1] came to 301. Moreover, the inhibition was -5% (inactive) in experiment [1], 2.8% (inactive) in experiment [3], -15.2% (inactive) in experiment [7] and -21.2% (inactive) in experiment [8]. The inhibition of aggregation in experiment [2] is 20.4% (inactive). Also, the nuclei count is 85.2% in experiment [2] and 101% in experiment [3]. For the same compound, the fluorescence slope in experiment [4] was -0.5 (inactive); in experiment [6], 0.0047 (inactive). Also, the NADPH fluorescence slope in experiment [5] was 7.1e-05 (inactive).

Consider `COC(=O)c1c(-c2ccc(F)cc2)noc1N`, for which the cell count in experiment [1] is 502. Further, the inhibition was 5.3% (inactive) in experiment [1], -2% (inactive) in experiment [3], -1.09% (inactive) in experiment [7] and -9.58% (inactive) in experiment [8]. Also, the inhibition of aggregation in experiment [2] is -3.7% (inactive). Moreover, the nuclei count in experiment [2] worked out at 106%; in experiment [3], 104%. Moreover, the fluorescence slope in experiment [4] is -0.278 (inactive); in experiment [6], 0.00633 (inactive). Moreover, in experiment [5], the NADPH fluorescence slope was -6.3e-06 (inactive).

`Cc1ccc(C)c(NC(=O)C2CCC(C)(C(=O)O)C2(C)C)c1` (centres undefined): the cell count in experiment [1] was determined as 352. Further, the inhibition in experiment [1] was -2.5% (inactive); in experiment [3], -105% (inactive); in experiment [7] it was 15.8% (inactive); in experiment [8], 30.8% (inactive). In addition, in experiment [2], the inhibition of aggregation is 6% (inactive). Further, the nuclei count in experiment [2] is 98%; in experiment [3], 124%. For the same compound, the values for the fluorescence slope in experiment [4] and in experiment [6] were -0.603 (inactive) and 0.00734 (inactive), respectively. Besides, in experiment [5], the NADPH fluorescence slope was 2.7e-06 (inactive).

In the case of `CCOC(=O)C1CCN(Cc2ccc(C(=O)OC)cc2)CC1`, the cell count in experiment [1] was determined as 462. For the same compound, the inhibition in experiment [1] is -4.3% (inactive); in experiment [3] it was 4.3% (inactive); in experiment [7], 0.779% (inactive); in experiment [8], 12.5% (inactive). Further, the inhibition of aggregation in experiment [2] is -0.6% (inactive). In addition, the nuclei count in experiment [2] came out at 97%; in experiment [3], 85.6%. The fluorescence slope is -0.595 (inactive) in experiment [4] and 0.0043 (inactive) in experiment [6]. Moreover, the NADPH fluorescence slope in experiment [5] was -4.2e-05 (inactive).

`CCOc1cc(S(=O)(=O)NCc2ccccn2)c(C)cc1C`: in experiment [1], the cell count turned out to be 412. In addition, the inhibition in experiment [1] was -15.9% (inactive); in experiment [3] it was -20% (inactive); in experiment [7] it was 8.05% (inactive); in experiment [8], 20.9% (inactive). The inhibition of aggregation in experiment [2] was -0.5% (inactive). Besides, the nuclei count in experiment [2] came to 112%; in experiment [3], 68.1%. The values for the fluorescence slope in experiment [4] and in experiment [6] were -0.44 (inactive) and 0.0075 (inactive), respectively. In addition, the NADPH fluorescence slope in experiment [5] is -3.9e-05 (inactive).
